The target of one data set is Dipeptidyl peptidase 4 (Homo sapiens, UniProt P27487).
In another data set the target is Dipeptidyl peptidase 2 (Homo sapiens, UniProt Q9UHL4). The experiment in a line: In vitro inhibitory concentration was measured against quiescent cell proline dipeptidase.
Data set [1] can be described thus: Maximum concentration was measured in plasma of rat upon peroral dose of 2 mpk. The format is ADME, organism-based. Further details: dose 2 mpk, route oral. The following applies: po, 2 mg/kg. Put shortly:
(§1)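 Pharmacokinetics in rat, dog and monkey. Dosing was iv 1 mpk and po 2 mpk.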

The nature of data set [2]: Plasma half-life was measured in plasma of rat. Format: ADME, cell-free. Summed up: as §1
The next data set has as its target Dipeptidyl peptidase 9 (Homo sapiens, UniProt Q86TI2). The experiment in a line: In vitro inhibitory concentration was measured against dipeptidylpeptidase 9.
A short description of data set [3]: Oral bioavailability in rat. The format is ADME, organism-based. The following applies: in vivo. Summed up:
as §1

Data set [4] can be described thus: Plasma clearance was measured in rat. The format is ADME, organism-based. As to conditions: read-out: Clp. Put shortly:
as §1

Data set [5] in a line: Plasma half-life was measured in monkey. Format: ADME. As to conditions: cercopithecidae. Summed up: as §1
Data set [6] is described as follows: Oral bioavailability in monkey. As to conditions: cercopithecidae, in vivo. The format is ADME, organism-based. Summed up:
as §1

The nature of data set [7]: Maximum concentration in plasma of rat upon peroral dose of 2 mpk. The following applies: po, 2 mg/kg. Further details: dose 2 mpk, route oral. Format: ADME, organism-based. Summed up:
as §1

A short description of data set [8]: Oral bioavailability in dog. The format is ADME, organism-based, Canis lupus familiaris. As to conditions: in vivo. Put shortly:
as §1

A short description of data set [9]: Maximum concentration in plasma of monkey upon peroral dose of 2 mpk. Format: ADME, organism-based. As to conditions: cercopithecidae, po, 2 mg/kg. Further details: dose 2 mpk, route oral. Summed up:
as §1

Data set [10] in a line: Plasma clearance was measured in monkey. Format: ADME, organism-based. The following applies: cercopithecidae, read-out: Clp. Put shortly: as §1
The nature of data set [11]: Maximum concentration in plasma of dog upon peroral dose of 2 mpk. The format is ADME, organism-based, Canis lupus familiaris. Further details: dose 2 mpk, route oral. As to conditions: po, 2 mg/kg. Put shortly:
as §1

Data set [12] can be described thus: Plasma half-life was measured in rat. The format is ADME, organism-based. Put shortly: as §1
Data set [13] can be described thus: Plasma clearance was measured in dog. Format: ADME, organism-based, Canis lupus familiaris. As to conditions: read-out: Clp. Summed up: as §1
Data set [14] in a line: Plasma half-life was measured in dog. The format is ADME, cell-free, Canis lupus familiaris. Summed up: as §1
The nature of data set [15]: Maximum concentration was measured in plasma of dog upon peroral dose of 2 mpk. Format: ADME, organism-based, Canis lupus familiaris. More on the design: dose 2 mpk, route oral. The following applies: po, 2 mg/kg. Put shortly: as §1
Data set [16] can be described thus: Maximum concentration was measured in plasma of monkey upon peroral dose of 2 mpk. The format is ADME, organism-based. More on the design: dose 2 mpk, route oral. As to conditions: cercopithecidae, po, 2 mg/kg. Put shortly: as §1

The values that follow come from ChEMBL document CHEMBL1141929, “(2R)-4-oxo-4-[3-(trifluoromethyl)-5,6-dihydro[1,2,4]triazolo[4,3-a]pyrazin-7(8H)-yl]-1-(2,4,5-trifluorophenyl)butan-2-amine: a potent, orally active dipeptidyl peptidase IV inhibitor for the treatment of type 2 diabetes” (J Med Chem, 2005).

For orientation: IC50 means the concentration that inhibits the measured activity by half. As a reminder, the Cmax is the maximum level reached in the sampled fluid or tissue. As usually defined, the half-life is the time needed for the level to fall by half in the phase considered. By bioavailability is commonly meant dose-corrected exposure relative to a reference, in per cent.

Sequence of Dipeptidyl peptidase 4 (P27487 whole entry): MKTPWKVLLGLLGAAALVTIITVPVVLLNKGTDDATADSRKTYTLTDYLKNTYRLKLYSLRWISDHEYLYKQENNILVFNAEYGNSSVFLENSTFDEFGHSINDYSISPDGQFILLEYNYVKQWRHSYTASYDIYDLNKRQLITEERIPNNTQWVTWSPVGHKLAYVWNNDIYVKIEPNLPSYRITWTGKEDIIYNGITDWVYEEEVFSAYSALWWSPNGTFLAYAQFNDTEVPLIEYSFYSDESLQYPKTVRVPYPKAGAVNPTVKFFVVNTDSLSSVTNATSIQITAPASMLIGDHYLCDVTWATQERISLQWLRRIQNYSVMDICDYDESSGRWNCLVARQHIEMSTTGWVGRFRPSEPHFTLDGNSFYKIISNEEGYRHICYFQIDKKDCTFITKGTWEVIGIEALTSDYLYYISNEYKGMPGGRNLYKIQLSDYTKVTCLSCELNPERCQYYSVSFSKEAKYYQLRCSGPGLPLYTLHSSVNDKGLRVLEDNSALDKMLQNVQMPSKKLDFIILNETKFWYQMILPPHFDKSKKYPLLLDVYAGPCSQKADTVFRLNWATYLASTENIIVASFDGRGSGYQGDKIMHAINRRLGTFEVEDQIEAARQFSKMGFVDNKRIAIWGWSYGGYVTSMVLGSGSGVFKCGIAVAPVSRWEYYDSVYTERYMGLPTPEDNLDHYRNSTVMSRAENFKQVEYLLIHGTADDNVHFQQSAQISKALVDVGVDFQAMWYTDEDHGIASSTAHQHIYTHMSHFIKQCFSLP
Sequence of Dipeptidyl peptidase 9 (Q86TI2 whole entry): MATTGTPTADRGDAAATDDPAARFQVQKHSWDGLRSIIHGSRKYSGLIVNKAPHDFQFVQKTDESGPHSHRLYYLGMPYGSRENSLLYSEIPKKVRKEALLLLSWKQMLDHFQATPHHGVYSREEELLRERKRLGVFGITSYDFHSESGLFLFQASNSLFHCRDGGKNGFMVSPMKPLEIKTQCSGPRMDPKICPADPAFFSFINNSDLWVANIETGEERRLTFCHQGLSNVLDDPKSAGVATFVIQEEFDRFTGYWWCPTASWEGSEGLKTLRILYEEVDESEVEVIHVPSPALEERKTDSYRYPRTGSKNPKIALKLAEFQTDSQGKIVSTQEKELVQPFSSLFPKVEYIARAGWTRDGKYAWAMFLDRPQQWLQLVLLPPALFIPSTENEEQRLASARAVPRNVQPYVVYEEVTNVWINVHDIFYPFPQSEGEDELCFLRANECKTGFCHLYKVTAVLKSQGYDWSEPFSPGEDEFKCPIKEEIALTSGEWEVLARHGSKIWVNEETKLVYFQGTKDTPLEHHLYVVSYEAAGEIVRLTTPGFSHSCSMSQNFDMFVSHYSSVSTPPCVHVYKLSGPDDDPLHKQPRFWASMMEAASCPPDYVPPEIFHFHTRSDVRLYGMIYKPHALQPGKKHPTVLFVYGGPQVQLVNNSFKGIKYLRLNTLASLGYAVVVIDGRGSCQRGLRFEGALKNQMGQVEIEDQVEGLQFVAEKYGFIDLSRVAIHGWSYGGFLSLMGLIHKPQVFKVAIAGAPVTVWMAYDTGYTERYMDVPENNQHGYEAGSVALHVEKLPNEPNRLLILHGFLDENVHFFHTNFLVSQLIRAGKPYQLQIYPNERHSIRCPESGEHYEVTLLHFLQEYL

Compound `N[C@@H](CC(=O)N1CCNCC1)Cc1ccc(F)c(F)c1` gave an IC50 at Dipeptidyl peptidase 4 of 3.1 µM.

In the case of `Cl.N[C@@H](CC(=O)N1CCn2c(nnc2C(F)(F)F)C1)Cc1cc(F)ccc1F`, the IC50 against Dipeptidyl peptidase 2 and at Dipeptidyl peptidase 9 was above 100 µM in each case. In addition, the Cmax in data set [1] worked out at 190 nM. In data set [2], this compound had a half-life of 1.6 h. The compound further returned a bioavailability in data set [3] of 51%. Also, the clearance in data set [4] was determined as 43 mL/min/kg.

With `N[C@@H](CC(=O)N1CCn2cnnc2C1)Cc1ccc(F)c(F)c1`, the IC50 against Dipeptidyl peptidase 2 is above 10 µM; at Dipeptidyl peptidase 9, above 100 µM; on Dipeptidyl peptidase 4, 0.455 µM.

Take `CCc1nnc2n1CCN(C(=O)C[C@H](N)Cc1ccc(F)c(F)c1)C2.Cl`: the IC50 against Dipeptidyl peptidase 2 was 64 µM; against Dipeptidyl peptidase 9, above 100 µM; against Dipeptidyl peptidase 4, 0.231 µM. Further, the half-life was 1.3 h in data set [5], 2.7 h in [12] and 2.3 h in [14]. For the same compound, the bioavailability in data set [6] was determined as 1%; in data set [8], 33%; in data set [3], 2%. Besides, the Cmax amounted to 10 nM in data set [7], 12 nM in data set [9] and 730 nM in data set [11]. Further, the clearance in data set [4] was found to be 45 mL/min/kg; in [10], 26 mL/min/kg; in data set [13], 13 mL/min/kg.

On to `Cl.N[C@@H](CC(=O)N1CCn2c(nnc2C(F)(F)F)C1)Cc1cc(F)c(F)cc1F`, for which the Cmax was 2200 nM in data set [15], 330 nM in data set [1] and 330 nM in data set [16]. Moreover, the half-life in data set [5] is 3.7 h; in data set [12], 1.7 h; in [14], 4.9 h. Also, the bioavailability in data set [6] stood at 68%; in [8] it was 100%. Moreover, the figures for the clearance in [10] and in data set [13] were 28 mL/min/kg and 6 mL/min/kg, respectively.

As to `Cl.N[C@@H](CC(=O)N1CCn2cnnc2C1)Cc1cc(F)c(F)cc1F`, the IC50 against Dipeptidyl peptidase 2 was above 10 µM; against Dipeptidyl peptidase 9 it was above 100 µM; at Dipeptidyl peptidase 4 it was 0.068 µM. In data set [1], this compound had a Cmax of 30 nM. Also, in data set [3], the bioavailability was determined as 3%. Also, in data set [4], the clearance is 40 mL/min/kg. Further, in [12], the half-life is 1 h.

For `Cl.N[C@@H](CC(=O)N1CCn2c(nnc2C(F)(F)F)C1)Cc1ccc(F)c(F)c1`, the IC50 on Dipeptidyl peptidase 2 is 98 µM; on Dipeptidyl peptidase 9, above 100 µM. Besides, the Cmax in [1] stood at 140 nM. The bioavailability in data set [3] was 44%. Besides, the clearance in data set [4] stood at 51 mL/min/kg. This compound showed a half-life in [12] of 1.8 h.

Turning to `Cl.N[C@@H](CC(=O)N1CCn2c(nnc2C(F)(F)C(F)(F)F)C1)Cc1cc(F)c(F)cc1F`, the IC50 against Dipeptidyl peptidase 2 was 78 µM; on Dipeptidyl peptidase 9, above 100 µM; against Dipeptidyl peptidase 4, 0.071 µM. Also, in data set [1], the Cmax came to 160 nM. This compound also came in with a bioavailability in data set [3] of 61%. In data set [4], the clearance came out at 58 mL/min/kg. Moreover, in data set [12], the half-life is 2.3 h.

In the case of `Cl.N[C@@H](CC(=O)N1CCn2c(nnc2C(F)(F)C(F)(F)F)C1)Cc1cc(F)ccc1F`, the IC50 on Dipeptidyl peptidase 2 was above 100 µM; against Dipeptidyl peptidase 9, above 100 µM; at Dipeptidyl peptidase 4, 0.103 µM. Besides, the Cmax in [1] amounted to 2 nM. For the same compound, the bioavailability in data set [3] came to 1%. Also, the clearance in data set [4] came to 109 mL/min/kg. This compound gave a half-life in data set [12] of 1.5 h.
